Experimental data: ChEMBL document CHEMBL1765014, “Non-peptide NK1 receptor ligands based on the 4-phenylpyridine moiety” (Bioorg Med Chem, 2011)
Calls of active or inactive are those of the source. The rule behind the calls is not given here.

Key:
Substance-P receptor = Substance-P receptor (Homo sapiens, UniProt P25103); assay: Displacement of [125I]BH-SP from human recombinant NK1 receptor expressed in CHO cells after 90 mins; type: cell-based
[1] = Antiangiogenic activity in bovine CVEC cell assessed as inhibition of Sar9-SP-sulfone-induced proliferation at 1 uM after 48 hrs by microscopic analysis; type: functional; conditions: Bos taurus
Method in brief: (§1)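 Subconfluent, synchronized bovine CVEC were stimulated with 10 nM Sar9-SP-sulfone, with or without test compound, for 48 h. Fixed and stained cells were counted microscopically as total cell number per well. Results are expressed as % inhibition of agonist-induced proliferation. Data are means ± SEM of three experiments; Student's t test.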

[2] = Antiangiogenic activity in bovine CVEC cell assessed as inhibition of Sar9-SP-sulfone-induced proliferation at 100 nM after 48 hrs by microscopic analysis; type: functional; conditions: Bos taurus; method in brief: as §1
[3] = Antiangiogenic activity in bovine CVEC cell assessed as inhibition of Sar9-SP-sulfone-induced cell migration at 1 uM after 4 hrs by microscopic analysis; type: functional; conditions: Bos taurus
Method in brief: (§2)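 Bovine post-capillary venular endothelial cells (CVEC), cultured as previously described. Cells migrated toward 10 nM Sar9-SP-sulfone with or without test compound in a Neuroprobe microchemotaxis chamber and were evaluated after 4 h. Results are expressed as % inhibition of Sar9-SP-sulfone-induced activity. Data are means ± SEM of three experiments; Student's t test.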

[4] = Antiangiogenic activity in bovine CVEC cell assessed as inhibition of Sar9-SP-sulfone-induced cell migration at 100 nM after 4 hrs by microscopic analysis; type: functional; conditions: Bos taurus; method in brief: as §2
[5] = Antiangiogenic activity in bovine CVEC cell assessed as inhibition of Sar9-SP-sulfone-induced proliferation after 48 hrs by microscopic analysis; type: functional, cell-based; conditions: Bos taurus; method in brief: as §1
[6] = Antiangiogenic activity in bovine CVEC cell assessed as inhibition of Sar9-SP-sulfone-induced cell migration after 4 hrs by microscopic analysis; type: functional, cell-based; conditions: Bos taurus; method in brief: as §2
CVEC [7] = assay: Antiangiogenic activity in bovine CVEC cell assessed as cell proliferation at 100 nM to 1 uM after 48 hrs by microscopic analysis; type: functional, cell-based; conditions: Bos taurus; method in brief: as §1
CVEC [8] = assay: Antiangiogenic activity in bovine CVEC cell assessed as cell migration at 100 nM to 1 uM after 4 hrs by microscopic analysis; type: functional, cell-based; conditions: Bos taurus; method in brief: as §2

Substance-P receptor, sequence (P25103 whole entry): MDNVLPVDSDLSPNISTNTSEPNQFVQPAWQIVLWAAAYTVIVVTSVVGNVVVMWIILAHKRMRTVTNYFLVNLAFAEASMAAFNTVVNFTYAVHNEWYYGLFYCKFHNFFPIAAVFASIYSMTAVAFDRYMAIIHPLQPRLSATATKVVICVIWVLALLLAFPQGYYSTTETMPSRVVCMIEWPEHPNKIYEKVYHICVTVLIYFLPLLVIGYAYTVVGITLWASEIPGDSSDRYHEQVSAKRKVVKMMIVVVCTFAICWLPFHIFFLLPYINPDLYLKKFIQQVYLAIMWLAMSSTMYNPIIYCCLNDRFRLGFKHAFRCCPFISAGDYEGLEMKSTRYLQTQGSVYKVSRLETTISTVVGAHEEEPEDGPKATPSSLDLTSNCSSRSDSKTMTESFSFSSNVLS

| IC50 (Substance-P receptor) | SMILES | other results |
| --- | --- | --- |
| 279 nM | Cc1c(C(=O)NCc2cc(C(F)(F)F)cc(C(F)(F)F)c2)c(-c2ccccc2)cc2nnnn12 |  |
|  | COc1ccccc1CNC(=O)c1c(-c2ccccc2)ccnc1C | inhibition at 1 µM [1]: 11%; inhibition at 0.1 µM [2]: 0%; inhibition at 1 µM [3]: 9%; inhibition at 0.1 µM [4]: 0%; IC50 [5]: > 1000 nM; IC50 [6]: > 1000 nM |
| 342 nM | Cc1c(C(=O)NCc2cc(C(F)(F)F)cc(C(F)(F)F)c2)c(-c2ccccc2)cc[n+]1[O-] |  |
| 434 nM | Cc1cc(-c2ccccc2)c(C(=O)NCc2cc(C(F)(F)F)cc(C(F)(F)F)c2)c(C)n1 |  |
| 270 nM | Cc1nc(Cl)cc(-c2ccccc2)c1C(=O)NCc1cc(C(F)(F)F)cc(C(F)(F)F)c1 |  |
| 92 nM | CN(Cc1cc(C(F)(F)F)cc(C(F)(F)F)c1)C(=O)c1cnc2ccccc2c1-c1ccccc1 |  |
| 32 nM | Cc1c(C(=O)N(C)Cc2cc(C(F)(F)F)cc(C(F)(F)F)c2)c(-c2ccccc2)cc[n+]1[O-] |  |
| 235 nM | O=C(NCc1cc(C(F)(F)F)cc(C(F)(F)F)c1)c1c(-c2ccccc2)ccnc1CCl |  |
| 53 nM | Cc1nc(N2CCN(C)CC2)cc(-c2ccccc2)c1C(=O)NCc1cc(C(F)(F)F)cc(C(F)(F)F)c1 | inhibition at 1 µM [1]: 76.3%; inhibition at 0.1 µM [2]: 33.5%; inhibition at 1 µM [3]: 100%; inhibition at 0.1 µM [4]: 100%; Activity (CVEC [7]): inactive; Activity (CVEC [8]): inactive |
| 41 nM | Cc1cc(-c2ccccc2)c(C(=O)N(C)Cc2cc(C(F)(F)F)cc(C(F)(F)F)c2)c(C)n1 |  |
| 98 nM | Cc1nccc(-c2ccccc2)c1C(=O)N(C)Cc1cc(C(F)(F)F)cc(C(F)(F)F)c1 |  |
| 53 nM | Cc1c(C(=O)N(C)Cc2cc(C(F)(F)F)cc(C(F)(F)F)c2)c(-c2ccccc2)cc2nncn12 |  |
| 208 nM | O=C(NCc1cc(C(F)(F)F)cc(C(F)(F)F)c1)c1cnc2ccccc2c1-c1ccccc1 |  |
| 42 nM | CN(Cc1cc(C(F)(F)F)cc(C(F)(F)F)c1)C(=O)c1c(CO)nc2ccccc2c1-c1ccccc1 |  |
| 19 nM | Cc1nc2ccccc2c(-c2ccccc2)c1C(=O)N(C)Cc1cc(C(F)(F)F)cc(C(F)(F)F)c1 |  |
| 227 nM | O=C(NCc1cc(C(F)(F)F)cc(C(F)(F)F)c1)c1c(CO)nc2ccccc2c1-c1ccccc1 |  |
| 653 nM | Cc1nccc(-c2ccccc2)c1C(=O)NCc1cc(C(F)(F)F)cc(C(F)(F)F)c1 |  |
| 257 nM | Cc1nc2ccccc2c(-c2ccccc2)c1C(=O)NCc1cc(C(F)(F)F)cc(C(F)(F)F)c1 |  |
| 91 nM | Cc1nc(Cl)cc(-c2ccccc2)c1C(=O)N(C)Cc1cc(C(F)(F)F)cc(C(F)(F)F)c1 |  |
| 52 nM | CN(Cc1cc(C(F)(F)F)cc(C(F)(F)F)c1)C(=O)c1c(-c2ccccc2)ccnc1CCl |  |
| 4.8 nM | Cc1nc(N2CCN(C)CC2)cc(-c2ccccc2)c1C(=O)N(C)Cc1cc(C(F)(F)F)cc(C(F)(F)F)c1 | inhibition at 1 µM [1]: 79.7%; inhibition at 0.1 µM [2]: 7.6%; inhibition at 1 µM [3]: 99%; inhibition at 0.1 µM [4]: 100%; Activity (CVEC [7]): inactive; Activity (CVEC [8]): inactive |
| 57 nM | Cc1c(C(=O)N(C)Cc2cc(C(F)(F)F)cc(C(F)(F)F)c2)c(-c2ccccc2)cc2nnnn12 |  |
| 698 nM | Cc1c(C(=O)NCc2cc(C(F)(F)F)cc(C(F)(F)F)c2)c(-c2ccccc2)cc2nncn12 |  |
